High-throughput results deposited in PubChem by Broad Institute.
The list is not random: actives were taken first. Their share in the collection is about 2.1%.
GSIS activator = GLuc luminescence reporter in INS-1E cells, primary screen for activators of glucose-dependent secretion of insulin | INS-1E GLuc reporter insulin secretion, 2-3 h | activation, % at 16.6 µM | 370,000 compounds, 0.61% hits;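 active = lowest replicate activation of at least 40%, so every replicate reaches that level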
AF4-AF9 inh = blocks AF4 peptide binding to human AF9. 350,000 compounds, 0.47% hits. inhibition, % at 10 µM. P42568. AlphaScreen, biotin-AF4 peptide binding to FLAG-AF9;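 active = every replicate reaching a set inhibition limit, whatever the replicate mean, cut at about 25% in these data; inconclusive = mean inhibition reaches that limit but some replicates miss it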
Target sequence (P42568 whole entry, looked up): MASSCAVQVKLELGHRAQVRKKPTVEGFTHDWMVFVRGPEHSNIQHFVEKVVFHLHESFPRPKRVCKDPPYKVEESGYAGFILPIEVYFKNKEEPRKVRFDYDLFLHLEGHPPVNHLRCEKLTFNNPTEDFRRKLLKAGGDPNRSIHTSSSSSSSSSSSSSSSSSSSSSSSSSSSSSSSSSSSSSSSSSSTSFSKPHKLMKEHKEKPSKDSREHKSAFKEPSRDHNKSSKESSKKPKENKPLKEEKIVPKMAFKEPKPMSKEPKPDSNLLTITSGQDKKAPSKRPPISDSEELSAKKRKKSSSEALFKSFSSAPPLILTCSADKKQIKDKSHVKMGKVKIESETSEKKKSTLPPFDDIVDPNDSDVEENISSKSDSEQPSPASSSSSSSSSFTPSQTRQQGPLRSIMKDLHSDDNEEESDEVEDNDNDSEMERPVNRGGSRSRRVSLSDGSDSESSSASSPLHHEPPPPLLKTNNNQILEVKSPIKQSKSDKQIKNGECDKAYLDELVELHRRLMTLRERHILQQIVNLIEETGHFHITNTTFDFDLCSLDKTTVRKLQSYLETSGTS
XiGFP reactiv = activators of X-chromosome reactivation in mouse fibroblasts. 360,000 compounds, 0.055% hits. XiGFP mouse fibroblasts, % GFP-positive cells imaging, 3 d; cells co-treated with 5-aza-dC sensitizer; scaled so ellipticine positive control = 100%. activation, % at 7.58 µM. AID 743238;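 active = mean normalized replicate activation at least 10% and every replicate at or above 10%; inconclusive = only one of the two criteria met; inactive = mean below 10% and not all replicates reach 10%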
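Schedule: 3 d treatment, 15 min room-temperature fixation; system: 68-5-11 XiGFP fibroblast line; buffer or medium: DMEM plus 5-aza-dC sensitizer; control set: ellipticine 6 µM positive control; compound: one concentration, pinned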
PGC1a acetyl inh = lowers PGC1a acetylation signal in U2OS cells | AlphaScreen anti-acetyl-lysine; with virally co-expressed GCN5 acetyltransferase | inhibition, % at 15.6 µM | 350,000 compounds, 0.17% hits;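 active = every replicate shows inhibition of at least 40%; inconclusive = mean inhibition at least 40% but some replicate below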
PAX8 reporter = lowers PAX8-driven luciferase in RMG-I cells. inhibition, % at 12.6 µM. RMG-I TPO-luciferase reporter, SteadyGlo, 24 h. 360,000 compounds, 1.2% hits;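 active = mean replicate inhibition at least 60% with every replicate also reaching 60%; inconclusive = only one of the two criteria is met; inactive = mean below 60% and not all replicates reaching 60%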;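 note: luciferase light reporting Pax8 driven TPO promoter activity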
EWS-Fli block = inhibitors of EWS/Fli oncoprotein transcriptional activity; A673 NR0B1-luciferase reporter, viability-normalised; inhibition, % at 12.6 µM; 350,000 compounds, 0.67% hits; AID 651661;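 active = mean inhibition of at least 50% after viability correction, with every replicate also passing that limit; inconclusive = mean reaches 50% but only one of two replicates passes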;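 note: firefly luciferase signal divided by Alamar Blue viability fluorescence both relative to DMSO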
A number is an active result; – = inactive; ? = inconclusive; · = no result given.

SMILES	GSIS activator	AF4-AF9 inh	XiGFP reactiv	PGC1a acetyl inh	PAX8 reporter	EWS-Fli block
C[C@@H]1CCCCO[C@H](CN(C)S(C)(=O)=O)[C@H](C)CN([C@@H](C)CO)C(=O)c2cc(NS(=O)(=O)c3ccc(F)cc3)ccc2O1	–	–	–	–	–	–
CC(=O)Oc1ccc2ccccc2c1C(NC(=O)Cc1ccccc1)c1ccc(Cl)cc1 (centres undefined)	–	·	·	–	85	·
C[C@@H]1CN([C@@H](C)CO)C(=O)Cc2cc(N(C)C)ccc2O[C@H]1CN(C)Cc1ccc(C(F)(F)F)cc1	–	42.5	–	–	–	–
C[C@H](CO)N1C[C@H](C)[C@@H](CN(C)Cc2ccc3c(c2)OCO3)Oc2ccc(NC(=O)Cn3cnnn3)cc2CC1=O	–	–	–	–	–	–
CCCc1nc2n[nH]c(N)c2c2c1COC(C)(C)C2	49	·	·	–	·	·
Cc1ccccc1-c1ccc([C@@H]2[C@H](CO)N3CCCCN(C(=O)Nc4cccc(F)c4)C[C@@H]23)cc1	–	–	–	–	107.9	61.4
COc1ccc(C=C(C(=O)O)c2ccc(OC)cc2)cc1	49.1	–	–	–	–	–
CN(C)/C=C1\C(=O)ON=C1c1ccccc1	–	–	–	·	–	–
O=C(NCc1ccccc1)[C@]1(Cc2ccccc2)N=C(c2ccc(OCCCO)cc2)O[C@@H]1c1ccccc1	·	–	·	–	94	–
COc1ccc(S(=O)(=O)N(C)C[C@H]2Oc3ccc(NC(=O)C4CCCCC4)cc3C(=O)N([C@@H](C)CO)C[C@@H]2C)cc1	–	–	–	–	·	–
C[C@H]1CN([C@@H](C)CO)C(=O)c2ccccc2-c2ccccc2CO[C@@H]1CN(C)C(=O)Nc1ccccc1	–	–	–	–	·	–
CS(=O)(=O)c1ccc(C(=O)OCC(=O)NCc2cccs2)cc1[N+](=O)[O-]	–	–	–	–	101	–
CN(C[C@H]1N[C@@H](CO)[C@@H]1c1ccc(C2=CCCC2)cc1)C(=O)c1ccccn1	–	–	–	–	72	–
CC1=N/C(=C\c2ccc(OC(C)C)cc2)C(=O)N1c1ccc(C(=O)O)cc1	–	–	–	–	–	–
CN1CCN(c2ccc(NC(=O)N3CCc4ccccc43)cc2)CC1	–	–	–	–	–	62
COc1ccc2c3c(n(C)c2c1)[C@@H](CO)N(C(=O)Nc1ccc(F)cc1)CC31CN(S(=O)(=O)c2cccc(F)c2)C1	–	·	–	·	·	·
C[C@]12CCC3C(CC[C@H]4CC(O)CC[C@]34C)C1CC/C2=N/O (some centres undefined)	–	–	–	–	–	–
F[B-](F)(F)COCc1ccccc1Br	56	–	–	–	–	–
Cc1nc2n[nH]c(N)c2c2c1COC(C)(C)C2	–	·	·	–	·	·
CC(C)CC#Cc1ccc2c(c1)O[C@@H](CN(C)Cc1cccc(F)c1)[C@H](C)CN([C@@H](C)CO)S2(=O)=O	95	–	–	–	·	–
CCOc1ncccc1C(=O)OCC(=O)NCCc1ccccc1	–	·	·	–	·	·
COc1cc(/C=C2\CC(C(C)(C)C)C/C(=C\c3cc(OC)c(OC)c(OC)c3)C2=O)cc(OC)c1OC (centres undefined)	–	–	–	?	–	82
O=C1c2ccccc2-c2onc3c(N4CCN(CCO)CC4)cc(N4CCN(C(=O)c5ccco5)CC4)c1c23	–	76	–	·	–	–
COc1ccccc1S(=O)(=O)N1CC[C@H]2[C@H](CO)Nc3ccc(-c4ccc(F)cc4)cc3[C@H]21	–	–	–	–	72	–
COCCCN=C1NN=C(c2cc(C)n(Cc3ccco3)c2C)CS1	–	–	–	·	–	54
SMILES	GSIS activator	AF4-AF9 inh	XiGFP reactiv	PGC1a acetyl inh	PAX8 reporter	EWS-Fli block
CCN1CCN(c2ccc(N=Cc3ccccc3O)cc2)CC1	–	57	–	·	–	–
CC(C)NC(=O)N1CC2(C1)[C@@H](c1ccccc1)[C@@H](CO)N2CCC(F)(F)F	–	–	–	–	–	–
COc1ccc(-c2ccc(/C=C3/C(=N)N4C=CSC4=NC3=O)o2)c([N+](=O)[O-])c1	158.1	·	–	–	–	·
COc1ccc(C(=O)N2CCc3cc(OC)c(OC)cc3C2c2ccc(OC)c(OC)c2)cc1OC (centres undefined)	48	–	–	–	–	–
C[C@H]1CN([C@@H](C)CO)C(=O)Cc2cc(N(C)C)ccc2O[C@H]1CN(C)Cc1ccc(C(F)(F)F)cc1	–	·	–	–	–	–
Cc1ccc(C2=NOC(=O)/C2=C\C=C\c2ccccc2)cc1	–	–	–	–	–	54
C[C@H](CO)N1C[C@H](C)[C@H](CN(C)C(=O)Nc2cccc3ccccc23)OCCCC[C@H](C)Oc2ccc(NC(=O)C3CCCCC3)cc2C1=O	–	–	–	–	–	–
Oc1ccc(Br)cc1C=Nc1ccc2c3c(cccc13)CC2	–	–	105	·	–	–
O=C(CN1CCC(NC(=O)C2CCCCC2)CC1)Nc1ccccc1	–	–	–	–	–	–
CC(=O)Nc1ccc2c(c1)C(=O)N(C)C[C@H](C)[C@H](CN(C)C(=O)OC(C)(C)C)O2	–	·	–	·	·	·
O=C(NNC(=O)c1ccc(-c2ccccc2)cc1)c1ccccc1	–	–	–	·	–	–
CN(C)C(=O)c1ccc(-c2ccc([C@@H]3[C@@H](CO)N4CCCCN(S(C)(=O)=O)C[C@H]34)cc2)cc1	–	30	–	–	–	·
CN1C2CCC1/C(=C/c1cccn1C)C(=O)/C2=C\c1cccn1C	–	43.0	–	·	–	–
Cc1cc2c(c(C)c1CCO[C@@H]1O[C@H](CO)[C@@H](O)[C@H](O)[C@H]1O)C(=O)[C@@H](C)[C@@H]2O	–	–	–	–	86	–
Cc1ccc(NC(=O)N2CCc3ccccc32)cc1	·	·	·	–	–	·
COc1ccc2c3c(n(C)c2c1)[C@@H](CO)N(C(=O)Nc1ccc(F)cc1)CC31CCN(S(=O)(=O)c2cccc(C)c2)CC1	–	–	–	–	81	–
COc1ccccc1CCn1cnc(-c2ccccc2)c1CC(C)C	·	–	–	·	–	–
C[C@H]1CN([C@@H](C)CO)C(=O)c2cc(N(C)C)ccc2O[C@H]1CN(C)Cc1ccccc1	–	–	–	–	–	–
COc1cc2cnc(-c3ccsc3)cc2cc1OC	50	–	–	·	–	–
COC(=O)c1c(C)[nH]c(C(=O)OCC(=O)N(CC(C)C)c2c(N)n(Cc3ccccc3)c(=O)[nH]c2=O)c1C	–	–	–	·	–	–
COc1ccc(S(=O)(=O)Nc2cccc3c2O[C@H](CN(C)C(=O)Nc2ccc4c(c2)OCO4)[C@H](C)CN([C@@H](C)CO)C3=O)cc1	–	–	–	–	·	–
O=C(C[C@H]1CC[C@@H](NC(=O)C2CCOCC2)[C@@H](CO)O1)Nc1ccccc1	–	–	–	–	·	–
CC(=NNC(=S)N1CCC1)c1ccccn1	–	–	–	–	94	–
CC(=O)N(C)C[C@@H]1Oc2cc(C3=CCCCC3)ccc2S(=O)(=O)N([C@@H](C)CO)C[C@@H]1C	–	·	–	–	·	–
